# Active and inactive are the calls of the source. The calls are words filed in the database; no cut-off is given here.
# What was measured:
# [1] = system: Rattus norvegicus; experiment: Change in rectal temperature induced by DiPr-5,6-ADTN at a dose of 22 umol/kg of compound by subcutaneous administration; assay type: functional
# Summary of the method: (§1)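 Rats received DiPr-5,6-ADTN (0.25 μmol/kg sc) 100 min and test compound sc 40 min before death. Rectal temperature change (°C) was recorded between 60 and 100 min after DiPr-5,6-ADTN. Values are mean ± SEM, n = 4, with Student's t test vs DiPr-5,6-ADTN alone.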
# [2] = system: Rattus norvegicus; experiment: Change in rectal temperature induced by DiPr-5,6-ADTN at a dose of 45 umol/kg of compound by subcutaneous administration; assay type: functional; summary of the method: as §1
# [3] = system: Rattus norvegicus; experiment: In vivo DOPA accumulation in non pretreated rat limbic system by subcutaneous administration; I denotes inactive; assay type: functional, organism-based
# Summary of the method: (§2)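 Rats without pretreatment received test drug sc 65 min and NSD 1015 (100 mg/kg ip) 30 min before death, with saline controls. DOPA was measured in limbic or striatal tissue. Dose for half-maximal change was estimated from 4-5-dose curves (n = 3-5), maximal level as % of control.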
# [4] = system: Rattus norvegicus; experiment: In vivo DOPA accumulation in non pretreated rat striatum system by subcutaneous administration; I denotes inactive; assay type: functional, organism-based; summary of the method: as §2
# [5] = system: Rattus norvegicus; experiment: In vivo DOPA accumulation in reserpine pretreated rat limbic system by subcutaneous administration; assay type: functional; settings: sc
# Summary of the method: (§3)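 Rats received reserpine (5 mg/kg sc) 18 h, test drug sc 60 min and NSD 1015 (100 mg/kg ip) 30 min before death, with saline controls. Limbic or striatal DOPA was measured. Dose for half-maximal decrease was estimated from 4-7-dose curves (n = 3-5), minimal level as % of control.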
# [6] = system: Rattus norvegicus; experiment: In vivo DOPA accumulation in reserpine pretreated rat striatum system by subcutaneous administration; assay type: functional; settings: sc; summary of the method: as §3
# [7] = system: Rattus norvegicus; experiment: Locomotory activity was determined in non pretreated rats at a dose of 52 umol/kg by subcutaneous administration; I denotes inactive; assay type: functional
# Summary of the method: (§4)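 Untreated rats received test drug sc 5 min before a 30-min session in photocell motility meters, with accumulated counts recorded. Activity is expressed as percent of saline controls, mean ± SEM, n = 3-5. Gross behaviour was observed through a semitransparent mirror. Differences from saline controls were assessed by Student's t test.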
# [8] = system: Rattus norvegicus; experiment: Locomotory activity was determined in reserpine pretreated rats at a dose of 204 umol/kg by subcutaneous administration. Value is the accumulation counts/30 min; assay type: functional
# Summary of the method: (§5)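 Rats were given reserpine 5 mg/kg sc 18 h beforehand, then test drug sc immediately before the activity session. Motor activity was recorded by photocells in motility meters as accumulated counts over 30 min, mean ± SEM, n = 3-4. Gross behaviour was watched for signs of stimulation. Reserpine-only controls were included.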
# [9] = system: Rattus norvegicus; experiment: Locomotory activity was determined in non pretreated rats at a dose of 3.2 umol/kg by subcutaneous administration; I denotes inactive; assay type: functional, organism-based; summary of the method: as §4
# [10] = target: T1, Dopamine receptor (Rattus norvegicus) (UniProt P25115+P19020+P30729+P18901+P61169); settings: 22 uM
# [11] = target: T1, Dopamine receptor (Rattus norvegicus); settings: 45 uM
# [12] = system: Rattus norvegicus; experiment: Locomotory activity was determined in reserpine pretreated rats at a dose of 3.2 umol/kg by subcutaneous administration. Value is the accumulation counts/30 min; assay type: functional; summary of the method: as §5
# [13] = system: Rattus norvegicus; experiment: Locomotory activity was determined in non pretreated rats at a dose of 0.32 umol/kg by subcutaneous administration; assay type: functional; summary of the method: as §4
# [14] = system: Rattus norvegicus; experiment: Locomotory activity was determined in non pretreated rats at a dose of 3.2 umol/kg by subcutaneous administration; assay type: functional; summary of the method: as §4
# [15] = target: T1, Dopamine receptor (Rattus norvegicus); experiment: Ability to displace the Dopamine receptor agonist DiPr-5,6-ADTN from rat striatal binding sites in vivo at a dose of 52 uM/kg by subcutaneous administration; assay type: organism-based
# [16] = system: Rattus norvegicus; experiment: Induced locomotor stimulation was determined in non pretreated rats at a dose of 52 uM/kg by subcutaneous administration; assay type: functional; summary of the method: as §4
# [17] = system: Rattus norvegicus; experiment: Locomotory activity was determined in reserpine pretreated rats at a dose of 125 umol/kg by subcutaneous administration. Value is the accumulation counts/30 min; assay type: functional; summary of the method: as §5
# [18] = system: Rattus norvegicus; experiment: Change in rectal temperature induced by DiPr-5,6-ADTN at a dose of 52 umol/kg of compound by subcutaneous administration; assay type: functional; summary of the method: as §1
# [19] = system: Rattus norvegicus; experiment: Change in rectal temperature induced by DiPr-5,6-ADTN at a dose of 2.7 umol/kg of compound by subcutaneous administration; assay type: functional
# Summary of the method: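 Rats received DiPr-5,6-ADTN at 0.25 μmol/kg sc, then the test compound sc (tested range 2.7–204 μmol/kg) 60 min later. Rectal temperature change was measured between 60 and 100 min after DiPr-5,6-ADTN. Values are mean ± SEM, n = 4, compared with DiPr-5,6-ADTN-only controls by Student's t test.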
# [20] = system: Rattus norvegicus; experiment: In vivo DOPA accumulation in non pre-treated rat limbic system following s.c. administration.; assay type: functional; settings: sc; summary of the method: as §2
# [21] = system: Rattus norvegicus; experiment: In vivo DOPA accumulation in non pre-treated rat striatal system following s.c. administration.; assay type: functional; settings: sc; summary of the method: as §2
# [22] = system: Rattus norvegicus; experiment: In vivo DOPA accumulation in reserpine pretreated rat limbic system after 1.4 umol/kg ip; I denotes inactive; assay type: functional, organism-based
# [23] = system: Rattus norvegicus; experiment: In vivo DOPA accumulation in reserpine pretreated rat striatum system after 1.4 umol/kg ip; I denotes inactive; assay type: functional, organism-based
# [24] = system: Rattus norvegicus; experiment: Locomotory activity was determined in non pretreated rats at a dose of 2.7 umol/kg by intraperitoneal administration
# [25] = target: T1, Dopamine receptor (Rattus norvegicus); experiment: In vivo displacement of DiPr-5,6-ADTN from Dopamine receptors in rat striatum; assay type: organism-based
# [26] = target: T1, Dopamine receptor (Rattus norvegicus); experiment: Ability to displace the Dopamine receptor agonist DiPr-5,6-ADTN from rat striatal binding sites in vivo at a dose of 52 umol/kg by subcutaneous administration; assay type: organism-based
# [27] = target: T1, Dopamine receptor (Rattus norvegicus); experiment: Ability to displace the Dopamine receptor agonist DiPr-5,6-ADTN from rat striatal binding sites in vivo at a dose of 13 umol/kg by subcutaneous administration; assay type: organism-based
# [28] = system: Rattus norvegicus; experiment: Change in rectal temperature induced by DiPr-5,6-ADTN at a dose of 3.2 umol/kg of compound by subcutaneous administration; assay type: functional; summary of the method: as §1
# [29] = system: Rattus norvegicus; experiment: ((+)-UH-232) induced locomotor stimulation was determined in non pretreated rats at a dose of 13 umol/kg by subcutaneous administration; assay type: functional
# [30] = system: Rattus norvegicus; experiment: ((+)-UH-232) induced locomotor stimulation was determined in non pretreated rats at a dose of 52 umol/kg by subcutaneous administration; assay type: functional
# [31] = system: Rattus norvegicus; experiment: Induced locomotor stimulation was determined in non pretreated rats at a dose of 3.2 umol/kg by subcutaneous administration; assay type: functional; summary of the method: as §4
# [32] = system: Rattus norvegicus; experiment: Locomotory activity was determined in non pretreated rats at a dose of 52 umol/kg by subcutaneous administration; assay type: functional; summary of the method: as §4
# [33] = system: Rattus norvegicus; experiment: Change in rectal temperature induced by DiPr-5,6-ADTN at a dose of 13 subcutaneous administration; assay type: functional; summary of the method: as §1
structure (smiles),measurement,setting,value
CCCN(CCC)[C@H]1CCc2c(OC)cccc2[C@H]1C,Body temp change,[1],0.12 °C
same,Body temp change,[2],0.5 °C
same,ED50,[3],inactive
same,ED50,[4],inactive
same,ED50,[5],5.5 µmol/kg
same,ED50,[6],5.8 µmol/kg
same,Activity,[7],inactive
same,Activity,[8],8 counts/30 min
same,Activity,[9],inactive
same,Binding,[10],106%
same,Binding,[11],94%
CN1CCc2cccc3c2[C@H]1Cc1ccc(O)c(O)c1-3 [APOMORPHINE],ED50,[5],0.041 µmol/kg
same,ED50,[6],0.044 µmol/kg
same,Activity,[12],366 counts/30 min
same,Activity,[13],52%
same,Activity,[14],277%
CCCN[C@H]1CCc2c(O)cccc2[C@H]1C,Binding,[15],66%
same,Activity,[16],80%
same,ED50,[5],4 µmol/kg
same,ED50,[6],5 µmol/kg
same,Activity,[17],26%
same,Body temp change,[18],-0.45 °C
O=C(CCCN1CCC(O)(c2ccc(Cl)cc2)CC1)c1ccc(F)cc1 [HALOPERIDOL],Body temp change,[19],1.34 °C
same,ED50,[20],0.19 µmol/kg
same,ED50,[21],0.19 µmol/kg
same,ED50,[22],inactive
same,ED50,[23],inactive
same,Activity,[24],3%
COc1cccc2c1CC[C@@H](N(C)C)[C@H]2C,Binding,[25],60%
same,Binding,[26],14%
same,Binding,[27],40%
same,Temperature,[28],-0.15 °C
same,Activity,[29],15%
same,Activity,[30],8%
same,ED50,[20],2.2 µmol/kg
same,ED50,[21],2.9 µmol/kg
same,Activity,[31],62%
same,Activity,[32],9%
same,Activity,[14],100%
same,Temperature,[18],0.28 °C
same,Temperature,[33],1.6 °C
